Experiment [1] can be described thus: P50C is the control value in whole blood in experiment. It counts as functional, Homo sapiens. The procedure, abridged:
(§1)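 Heparinized whole blood from healthy volunteers, kept on ice, was given the effector sodium salt from a 200 mM DMSO stock to 5.0 mM final. It was tonometered about 10-12 min at 37 °C and equilibrated at 20%, 40% and 60% O₂. pH, pCO₂, pO₂ and sO₂ were read by blood gas analyzer and co-oximeter, at least in duplicate. ΔP50 = P50e − P50c.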

The nature of experiment [2]: P50e is the value in the presence of the effector in whole blood in experiment 1 (in vitro). It is filed as functional, Homo sapiens. The procedure, abridged:
as §1

Experiment [3] in a line: P50e is the value in the presence of the effector in whole blood in experiment 2 (in vitro). It is filed as functional, Homo sapiens. The gist of the method: as §1
Experiment [4] in a line: P50e is the value in the presence of the effector in whole blood in experiment 3 (in vitro). It counts as functional, Homo sapiens. The gist of the method: as §1
Experiment [5] concerns the target T1, Hemoglobin HbA (Homo sapiens) (UniProt P69905+P68871). In words: Oxygen pressure at which hemoglobin is 50% saturated with oxygen in the presence of the effector. It is filed as functional. The procedure, abridged: (§2)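 Purified stripped human adult Hb in 50 mM bis-Tris, 100 mM NaCl, pH 7.2, at 60-70 µM heme, with effector at 0.5 mM. Catalase and EDTA were added, and the sample was saturated with carbogen. The curve was recorded on a Hemox analyzer as O₂ pressure was lowered over 45-60 min, with saturation read at 577/586.2 nm. P50 came from linear regression of 40-60% saturation points. Single runs, each with its own no-effector control.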

A short description of experiment [6]: The difference between P50e and P50c tested. It is filed as functional. The procedure, abridged:
as §1

For experiment [7], the target named is T1, Hemoglobin HbA (Homo sapiens). In words: Ratio of P50e to P50c (P50 control value with no effector present, 5 mmHg). It counts as functional. The gist of the method:
as §2

The nature of experiment [8]: Hill coefficient at 50% saturation in the presence of effector.

“And” between values parts separate entries of the source, which are not always exact repeats. Equal entries are not always repeated.

T1 sequence (P68871 2-147 partner limits assumed): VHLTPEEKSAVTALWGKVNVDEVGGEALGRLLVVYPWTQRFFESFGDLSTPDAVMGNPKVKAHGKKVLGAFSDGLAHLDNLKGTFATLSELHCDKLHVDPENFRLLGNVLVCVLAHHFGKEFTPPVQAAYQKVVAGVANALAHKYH
T1 sequence (P69905 2-142 limits assumed): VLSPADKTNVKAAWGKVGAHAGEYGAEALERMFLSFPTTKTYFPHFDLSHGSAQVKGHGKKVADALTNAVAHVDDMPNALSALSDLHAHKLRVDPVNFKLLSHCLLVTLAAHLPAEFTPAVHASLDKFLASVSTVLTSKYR

In experiment [1], `Cc1cc(C)cc(NC(=O)Cc2ccc(O[C@@]3(C(=O)O)CCC[C@@H]3C)cc2)c1` came in with a P50c of 25.7 mmHg. Moreover, the P50e stood at 49.7 mmHg in experiment [2], 46.8 mmHg in experiment [3], 42.4 mmHg in experiment [4] and 19.9 mmHg in experiment [5]. Also, in experiment [6], the ΔP50 (P50e minus P50c) came out at 20.6 mmHg. For the same molecule, the P50e/P50c in experiment [7] was determined as 4. Further, the Hill coefficient (n50) in experiment [8] is 2.6 and 1.8.

(Values after ChEMBL document CHEMBL1132954, “Synthesis and structure-activity relationships of chiral allosteric modifiers of hemoglobin” (2000).)
